# High-throughput results from PubChem BioAssay.
# This is a sample that favours compounds with a hit; in the whole collection about 2% have one here.
# Scp1 inh – inhibitors of human Scp-1 phosphatase | inhibition, % at 20 µM | actives 0.88% (n = 340,000) | Q9GZU7 | Recombinant Scp1, phosphopeptide, malachite green phosphate absorbance | AID 493091;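 active means inhibition above about 50% at 20 µM, limit read from the data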;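 further: plate controls were DMSO wells with enzyme for no effect and wells lacking enzyme for full effect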
#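 Material: truncated SCP-1 phosphatase (76-261aa) / Buffer or medium: 50 mM Tris acetate pH 5.5, 0.005% Tween-20, 10 mM MgCl2 / Compound dosing: one concentration, 20 µM, with 1.0% DMSO / Incubation: 45 min room-temperature reaction, 5 min colour, 30 min stabiliser / Detection: colorimetric free-phosphate detection, absorbance 630 nm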
# LMPTP inh – LMPTP (human) inhibition | AID 651560 | recombinant LMPTP-A, OMFP fluorogenic substrate, fluorescence intensity | actives 0.22% (n = 360,000) | P24666 | inhibition, % at 20 µM;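 active means compounds that cut the enzyme signal by at least half of the control window in the single-dose screen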;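 further: plate controls were DMSO wells with enzyme plus substrate for no effect and substrate without enzyme for full effect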
#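 Buffer or medium: Bis-Tris pH 6.0, DTT, detergent; Assay system: LMPTP-A enzyme; Quantity: 0.625 nM enzyme; Detection: endpoint fluorescence intensity; Times: 50 min dark incubation at room temperature; Controls: substrate-only low control, DMSO enzyme-plus-substrate high control; Doses: single 20 µM dose; Read-out: percent inhibition versus substrate-only and uninhibited controls; Reagent: 400 µM OMFP.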
# STEP inh – inhibitors of human striatal-enriched phosphatase STEP; AID 588621; recombinant STEP, OMFP fluorogenic substrate, fluorescence; actives 0.25% (n = 360,000); inhibition, % at 20 µM; P54829;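 active means inhibition at 20 µM, scaled per plate between control wells, above about 37%, limit read from the data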;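 further: 0% = DMSO with enzyme and substrate and 100% = substrate only without enzyme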
# Target sequence (P54829 whole entry, looked up): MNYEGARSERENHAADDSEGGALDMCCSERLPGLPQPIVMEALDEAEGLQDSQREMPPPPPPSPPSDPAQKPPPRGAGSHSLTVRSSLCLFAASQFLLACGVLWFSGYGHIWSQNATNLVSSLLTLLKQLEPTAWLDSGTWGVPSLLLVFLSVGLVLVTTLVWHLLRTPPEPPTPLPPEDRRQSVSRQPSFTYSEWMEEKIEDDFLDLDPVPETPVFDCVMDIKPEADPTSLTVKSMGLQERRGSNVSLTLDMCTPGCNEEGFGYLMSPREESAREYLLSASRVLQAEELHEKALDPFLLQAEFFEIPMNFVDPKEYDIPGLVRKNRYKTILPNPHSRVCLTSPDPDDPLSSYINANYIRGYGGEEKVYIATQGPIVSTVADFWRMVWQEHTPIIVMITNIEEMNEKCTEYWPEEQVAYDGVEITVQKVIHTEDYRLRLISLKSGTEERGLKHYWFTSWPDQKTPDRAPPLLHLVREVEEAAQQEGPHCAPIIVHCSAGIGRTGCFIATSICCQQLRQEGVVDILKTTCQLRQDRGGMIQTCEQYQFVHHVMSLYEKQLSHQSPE
#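 Material: STEP (striatal-enriched tyrosine phosphatase) enzyme, cell-free | Medium: 50 mM Bis-Tris pH 6.0 with 2.5 mM DTT and 0.005% Tween 20 | Read-out: Percent inhibition scaled to no-enzyme and uninhibited-enzyme controls, plate-pattern corrected | Signal: Fluorescence read at 480 nm ex / 540 nm em | Times: 20 min reaction, room temperature, in the dark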
# SUMO1-SIM PPI – SUMO1-SIM interaction modulation. actives 0.33% (n = 360,000). inhibition, % at 20 µM. SUMO1 binding to a labelled peptide, TR-FRET, 1 h. P63165; in the data active means inhibition above about 37%
# Target sequence (P63165 whole entry, looked up): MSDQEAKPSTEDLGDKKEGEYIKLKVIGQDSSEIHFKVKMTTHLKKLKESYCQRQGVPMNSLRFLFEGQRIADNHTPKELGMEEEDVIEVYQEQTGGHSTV
# CSN deneddyl inh – blocks human CSN-mediated cullin deneddylation | Q92905 | Purified CSN, SCF-Nedd8-OG deneddylation, fluorescence polarization | inhibition, % at 12.5 µM | actives 0.38% (n = 360,000) | AID 651999;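 active means pattern-corrected inhibition above about 35%, with an unprinted fluorescence ratio check between 0.5 and 1.5, limit read from the data, passing the limit was not always enough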;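 further: 0% = enzyme with substrate and 100% = substrate without enzyme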
#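 test system = HEK293T-derived human Csn5 enzyme | amount = 0.24 nM Csn5 enzyme, final concentration | medium = Tris/NaCl/DTT buffer, pH 7.5 | schedule = 90 min reaction at room temperature | signal = FP | evaluation = inhibition of Csn5 cleavage, % | compound dosing = single dose of 12.5 µM compound with 0.25% DMSO | probe or stimulus = 10 nM SCFSkp2-Nedd8OG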
# DNMT1 block – DNMT1 (human) enzyme inhibition | P26358 | DNMT1 molecular beacon, Hinp1I cleavage, fluorescence | inhibition (reported as % activation of signal), % at 10 µM | actives 0.83% (n = 360,000) | AID 588458; in the data active means inhibition above about 50%
# Scp-1 conf – Scp-1 (human) inhibition, single-dose confirmed; shares compounds with Scp1 inh; recombinant SCP-1 catalytic domain, phosphate release, malachite green absorbance; inhibition, % at 20 µM; actives 61% (n = 2,500);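 further: plate controls were DMSO with enzyme for no effect and buffer wells lacking enzyme for full effect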
# MG interference – counter-screen for Scp-1 inhibitors: colorimetric interference; shares compounds with Scp1 inh; Colorimetric interference counterscreen, malachite green absorbance 630 nm; apparent inhibition (interference), % at 20 µM; 2,500 tested, under 10 active;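 further: compounds added after enzyme reaction finished so only phosphate colour detection is probed; plate controls were DMSO wells with completed Scp-1 reaction for no effect and substrate wells lacking enzyme for full effect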
# Scp1 DSF – binds human Scp-1, shifting its melting temperature. shares compounds with Scp1 inh. Recombinant SCP1, Sypro Orange thermal shift Tm. thermal shift relative to vanadate control, % at 40 µM. actives 25% (n = 1,500). AID 540329;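 active means substances whose mean melting-temperature shift, as a percentage of the reference inhibitor's shift, reaches about 5.3%, limit read from the data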;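 further: 0% = Tm of DMSO wells and 100% = Tm with sodium orthovanadate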
# * hit, by the source's call; nt = not tested or not shown; ! = not confirmed by another sample.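 How the source made its calls, unless noted: active means inhibition of at least 30% at 20 µM; inactive means the rest.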
SMILES,Scp1 inh,LMPTP inh,STEP inh,SUMO1-SIM PPI,CSN deneddyl inh,DNMT1 block,Scp-1 conf,MG interference,others
COc1cc(C=O)ccc1OC(=O)c1cccnc1,4,0,-2,2,-2,0,nt,nt,
COc1ccccc1CNS(=O)(=O)c1ccc2[nH]cc(C(=O)O)c(=O)c2c1,55*,1,18,4,2,86*,47*,-2,Scp1 DSF=0
O=C(CSc1n[nH]c(C2CCCC2)n1)NC1CCCC1,64*,1,-4,-2,4,1,2,-5,
CN(CC(=O)Nc1cccc(S(=O)(=O)N2CCCC2)c1)Cc1ccccc1,-5,0,0,2,3,-4,nt,nt,
O=C(COC(=O)/C=C/c1ccco1)Nc1ccccc1,46,14,0,-11,-3,25,nt,nt,
Cc1ccc(C(=O)CCC(=O)OCC(=O)Nc2ccc3[nH]c(=O)[nH]c3c2)cc1,2,0,0,25,-10,4,nt,nt,
O=C1NC(=O)C(c2ccccc2)(c2ccccc2)N1,85*!,-1,-3,5,-4,1,-14,-9,
CCCCN(C(=O)c1cc2c(s1)CCC2)c1c(N)n(CCC)c(=O)[nH]c1=O,60*,3,4,1,3,33,50*,-1,Scp1 DSF=2
Cc1sc2ncnc(SCC(=O)Nc3ncccc3O)c2c1C,59*,8,5,20,13,29,72*,-2,Scp1 DSF=9.8*
COc1ccc(-n2ccnc2SCC(=O)NO)cc1,-12,1,-3,1,5,-5,nt,nt,
Cc1ccc(C2C(C#N)=C(N)Oc3cc(C)oc(=O)c32)o1 (stereo not drawn),-2,-1,-1,-1,2,1,nt,nt,
COc1ccc(S(=O)(=O)NCCC(=O)NC2CCCCC2C)cc1[N+](=O)[O-] (stereo not drawn),56*,8,9,-10,4,28,46*,-14,Scp1 DSF=5.3*
COc1ccc(N2CCN(C(=O)c3ccc(Br)o3)CC2)cc1,-9,1,2,-6,2,0,nt,nt,
COc1ccccc1C(=O)NCC(=O)OC(C)C(=O)N1CCOCC1 (stereo not drawn),60*,0,-1,1,-1,-2,5,-1,
CC1C/C(=C/c2cccs2)C(=O)/C(=C/c2cccs2)C1 (stereo not drawn),-14,4,1,-9,23,8,nt,nt,
O=C(CCN1C(=O)/C(=C/c2ccc(F)cc2)SC1=S)Nc1cc([N+](=O)[O-])ccc1O,64*,13,15,-4,5,1,50*,-15,Scp1 DSF=7.2*
COc1ccccc1CNC(=O)c1cc(C(=O)CC(C)C)c[nH]1,-11,0,-1,-2,0,0,nt,nt,
Cc1ccccc1C(=O)Nc1ccc(C(=O)N/N=C/c2ccc(F)cc2)cc1,91*,2,12,-3,1,26,28,-13,
Cc1ccccc1NC(=O)CCN1CCN(Cc2ccccc2)CC1,-2,-2,-4,-1,6,-2,nt,nt,
COc1ccc(Cc2c(-c3ccco3)nc3c(C)cc(Br)cn23)c(C)c1,nt,4,-2,-16,6,-9,nt,nt,
Cc1ccc(Cn2nc(C)c(NC(=O)CSc3nc4c(c(C(F)(F)F)n3)CCc3ccccc3-4)c2C)cc1,7,0,1,-8,-8,39,nt,nt,
Cc1ccc(NC(=O)c2cn(-c3cccc(C)n3)cn2)cc1,67*,-2,0,1,-3,-1,-6,-13,
O=S(=O)(/N=C(\c1ccccc1F)N1CCCCC1)c1ccccc1,-14,-3,2,1,-2,3,nt,nt,
CCCCn1c2c(c(=N)c3c1CCC3)CCC2,94*,0,-3,5,-3,1,-11,-15,
COc1ccc(CN(C(=O)/C=C/c2ccco2)C2CCS(=O)(=O)C2)cc1 (stereo not drawn),87*,4,3,-1,5,12,46*,-13,Scp1 DSF=2
SMILES,Scp1 inh,LMPTP inh,STEP inh,SUMO1-SIM PPI,CSN deneddyl inh,DNMT1 block,Scp-1 conf,MG interference,others
CCCCN(C(=O)c1cnccn1)c1c(N)n(CCC)c(=O)[nH]c1=O,99*,1,1,-1,-6,-3,-7,-7,
O=C(CCN1C(=O)C2CCCCC2C1=O)Nc1nc2ccc(F)cc2s1 (stereo not drawn),-2,-1,-2,5,-6,3,-10,-14,
COc1ccc(NC(=O)N(C)C[C@H]2Oc3ccc(NC(=O)c4ccncc4)cc3C(=O)N([C@H](C)CO)C[C@@H]2C)cc1,84*,-2,-1,0,-2,12,15,-13,
CC1=NNC(=O)C1CCC(=O)N/N=C(\C)c1ccccc1 (stereo not drawn),5,0,5,-15,1,0,-3,-7,
C#CCOCCOCCOCCNc1nc(N2CCN(C(=O)[C@H](CCCCN)n3cc(C(N)[C@H](C)CC)nn3)CC2)nc(N2CCN(C(=O)[C@H](CCC(=O)O)n3cc(C(N)[C@H](C)CC)nn3)CC2)n1 (stereo partly drawn),-3,-8,-2,-183,2,0,nt,nt,
Clc1ccc2oc(SCc3cccnc3)nc2c1,-7,-1,2,3,-2,1,nt,nt,
CCOC(=O)C1=CCN(S(=O)(=O)c2ccccc2Cl)C1c1cccc(C)c1 (stereo not drawn),nt,1,1,7,-2,-2,nt,nt,
COc1ccccc1-c1cc(NC=O)c2ncc(-c3cccc(C(F)(F)F)c3)n2c1,nt,6,0,-30,4,-12,nt,nt,
COCCn1c(-c2ccc(OC)cc2)nc2ccccc21,-11,1,0,0,-2,-1,nt,nt,
C/C=C(/C)C(=O)Nc1cccc(C2=NOC3(C2)C[C@@H](C(N)=O)N(C(=O)CC(c2ccccc2)c2ccccc2)C3)c1 (stereo partly drawn),0,1,1,6,2,-14,nt,nt,
O=[N+]([O-])c1cc2c(c([N+](=O)[O-])c1)Nc1ccccc1O2,nt,7,4,-33,0,7,nt,nt,
